Values after ≈ are worked out from the molar mass of the structure shown.
What was measured:
Mus musculus [1] = test: Toxicity in female BDF1 mouse allografted with mouse P388 cells assessed as animal survival at 12.5 mg/kg, ip administered daily for 9 days as Klucel suspension starting 24 hrs after tumor inoculation; assay type: organism-based; design: dose 12.5 mg/kg, route intraperitoneal; details: in vivo
Outline: (§1)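 P-388 leukemia ascitic fluid inoculated ip. Compound given ip as a suspension in Klucel (hydroxypropylcellulose), once daily for nine doses beginning 24 h post-inoculation. Acute toxicity assessed as toxicity-day survivors per group. Survival was followed up to 30 days, with 30-day survival counted as "cure". Follows NCI screening protocols.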

P388 [2] = test: Antitumor activity against mouse P388 cells allografted in female CDF1 mouse assessed as change in body weight at 100 mg/kg, ip administered daily for 9 days as Klucel suspension starting 24 hrs after tumor inoculation; assay type: functional; details: route intraperitoneal
Outline: (§2)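 Ascitic fluid carrying P388 cells was inoculated ip. Compound was given ip in nine daily doses, starting 24 h after inoculation, in Klucel (hydroxypropylcellulose) suspension or in saline with Tween-80. Body-weight difference (treated minus control) was recorded on day 5. Survival was scored as %T/C of median survival time, and 30-day survival counted as cure.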

P388 [3] = test: Antitumor activity against mouse P388 cells allografted in female CDF1 mouse assessed as disease cures by measuring 30-days host survival at 6.25 mg/kg, ip administered daily for 9 days as Klucel suspension starting 24 hrs after tumor inoculation relative to control; assay type: functional; details: route intraperitoneal
Outline: (§3)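 P388 leukemia given as an ascitic fluid cell inoculum, ip, to mice of the strain and sex in each line. Nine daily ip doses were given in a Klucel (hydroxypropylcellulose) suspension, starting 24 h after inoculation. Read-out is median survival time as %T/C, with >125 taken as significant; a "cure" means 30-day survival.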

L1210 [4] = test: Antileukemic activity against mouse L1210 cells allografted in female BDF1 mouse assessed as change in body weight at 200 mg/kg, ip administered daily for 9 days as Klucel suspension starting 24 hrs after tumor inoculation; assay type: functional; details: route intraperitoneal
Outline: (§4)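 Ascitic fluid carrying L1210 cells was inoculated ip. Compound was given ip as a Klucel (hydroxypropylcellulose) suspension in nine daily doses, starting 24 h after inoculation. Body-weight difference (treated minus control) was recorded on day 5. Survival was scored as %T/C of mean survival time.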

P388 [5] = test: Antitumor activity against mouse P388 cells allografted in female CDF1 mouse assessed as disease cures by measuring 30-days host survival at 50 mg/kg, ip administered daily for 9 days as Klucel suspension starting 24 hrs after tumor inoculation relative to control; assay type: functional; details: route intraperitoneal; outline: as §3
P388 [6] = test: Antitumor activity against mouse P388 cells allografted in female CDF1 mouse assessed as change in body weight at 3.13 mg/kg, ip administered daily for 9 days as Klucel suspension starting 24 hrs after tumor inoculation; assay type: functional; details: route intraperitoneal; outline: as §2
P388 [7] = test: Antitumor activity against mouse P388 cells allografted in female CDF1 mouse assessed as change in body weight at 200 mg/kg, ip administered daily for 9 days as Klucel suspension starting 24 hrs after tumor inoculation; assay type: functional; details: route intraperitoneal; outline: as §2
Mus musculus [8] = test: Toxicity in female BDF1 mouse allografted with mouse L1210 cells assessed as animal survival at 100 mg/kg, ip administered daily for 9 days as Klucel suspension starting 24 hrs after tumor inoculation measured on fifth day; assay type: organism-based; design: dose 100 mg/kg, route intraperitoneal; details: in vivo
Outline: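 Female BDF1 mice bearing ip ascitic L1210 inoculum got nine daily ip doses in a Klucel suspension, starting 24 h after tumor inoculation. Toxicity was scored as toxicity-day survivors out of the group, recorded on the fifth day. Animal weight difference (T − C) was also tabulated.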

L1210 [9] = test: Antileukemic activity against mouse L1210 cells allografted in female BDF1 mouse assessed as change in body weight at 100 mg/kg, ip administered daily for 9 days as Klucel suspension starting 24 hrs after tumor inoculation; assay type: functional; details: route intraperitoneal; outline: as §4
P388 [10] = test: Antitumor activity against mouse P388 cells allografted in female BDF1 mouse assessed as disease cures by measuring 30-days host survival at 25 mg/kg, ip administered daily for 9 days as Klucel suspension starting 24 hrs after tumor inoculation relative to control; assay type: functional; details: route intraperitoneal; outline: as §3
Mus musculus [11] = test: Toxicity in female BDF1 mouse allografted with mouse L1210 cells assessed as animal survival at 200 mg/kg, ip administered daily for 9 days as Klucel suspension starting 24 hrs after tumor inoculation measured on fifth day; assay type: organism-based; design: dose 200 mg/kg, route intraperitoneal; details: in vivo
Outline: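 L1210 leukemia passaged as ascitic fluid and inoculated ip. Test agent given ip as a Klucel (hydroxypropylcellulose) suspension, nine daily doses starting 24 h after tumor inoculation. Acute toxicity read as toxicity-day survivors per group (out of 6), recorded on day 5. Animal weight difference T − C was also recorded. Follows NCI screening protocols.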

P388 [12] = test: Antitumor activity against mouse P388 cells allografted in female CDF1 mouse assessed as disease cures by measuring 30-days host survival at 3.13 mg/kg, ip administered daily for 9 days as Klucel suspension starting 24 hrs after tumor inoculation relative to control; assay type: functional; details: route intraperitoneal; outline: as §3
L1210 [13] = test: Antileukemic activity against mouse L1210 cells allografted in female BDF1 mouse assessed as change in body weight at 50 mg/kg, ip administered daily for 9 days as Klucel suspension starting 24 hrs after tumor inoculation; assay type: functional; details: route intraperitoneal; outline: as §4
P388 [14] = test: Antitumor activity against mouse P388 cells allografted in female BDF1 mouse assessed as change in body weight at 25 mg/kg, ip administered daily for 9 days as Klucel suspension starting 24 hrs after tumor inoculation; assay type: functional; details: route intraperitoneal; outline: as §2
L1210 [15] = test: Antileukemic activity against mouse L1210 cells allografted in female BDF1 mouse assessed as host mean survival time at 100 mg/kg, ip administered daily for 9 days as Klucel suspension starting 24 hrs after tumor inoculation relative to control; assay type: functional; details: route intraperitoneal
Outline: (§5)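 L1210 leukemia given as an ascitic fluid cell inoculum, ip, to mice of the strain and sex in each line. Test material was given ip for nine daily doses starting 24 h after inoculation, in a Klucel (hydroxypropylcellulose) suspension. Read-out is mean survival time as %T/C versus controls, with >125 taken as significant.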

Mus musculus [16] = test: Toxicity in female CDF1 mouse allografted with mouse P388 cells assessed as animal survival at 50 mg/kg, ip administered daily for 9 days as Klucel suspension starting 24 hrs after tumor inoculation; assay type: organism-based; design: dose 50 mg/kg, route intraperitoneal; details: in vivo; outline: as §1
Mus musculus [17] = test: Toxicity in female CDF1 mouse allografted with mouse P388 cells assessed as animal survival at 6.25 mg/kg, ip administered daily for 9 days as Klucel suspension starting 24 hrs after tumor inoculation; assay type: organism-based; design: dose 6.25 mg/kg, route intraperitoneal; details: in vivo; outline: as §1
P388 [18] = test: Antitumor activity against mouse P388 cells allografted in female CDF1 mouse assessed as change in body weight at 50 mg/kg, ip administered daily for 9 days as Klucel suspension starting 24 hrs after tumor inoculation; assay type: functional; details: route intraperitoneal; outline: as §2
P388 [19] = test: Antitumor activity against mouse P388 cells allografted in female BDF1 mouse assessed as disease cures by measuring 30-days host survival at 12.5 mg/kg, ip administered daily for 9 days as Klucel suspension starting 24 hrs after tumor inoculation relative to control; assay type: functional; details: route intraperitoneal; outline: as §3
P388 [20] = test: Antitumor activity against mouse P388 cells allografted in female CDF1 mouse assessed as change in body weight at 6.25 mg/kg, ip administered daily for 9 days as Klucel suspension starting 24 hrs after tumor inoculation; assay type: functional; details: route intraperitoneal; outline: as §2
P388 [21] = test: Antitumor activity against mouse P388 cells allografted in female BDF1 mouse assessed as change in body weight at 12.5 mg/kg, ip administered daily for 9 days as Klucel suspension starting 24 hrs after tumor inoculation; assay type: functional; details: route intraperitoneal; outline: as §2
L1210 [22] = test: Antileukemic activity against mouse L1210 cells allografted in female BDF1 mouse assessed as host mean survival time at 50 mg/kg, ip administered daily for 9 days as Klucel suspension starting 24 hrs after tumor inoculation relative to control; assay type: functional; details: route intraperitoneal; outline: as §5
Mus musculus [23] = test: Toxicity in female BDF1 mouse allografted with mouse P388 cells assessed as animal survival at 25 mg/kg, ip administered daily for 9 days as Klucel suspension starting 24 hrs after tumor inoculation; assay type: organism-based; design: dose 25 mg/kg, route intraperitoneal; details: in vivo; outline: as §1
[24] = Cytotoxicity against human 9KB cells treated as ethanol solution; assay type: functional; details: read-out: ED50 (the source's name)
Outline: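 Compound applied as an ethanol solution; activity read out as ED50 under the general screening protocol.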

Mus musculus [25] = test: Toxicity in female CDF1 mouse allografted with mouse P388 cells assessed as animal survival at 3.13 mg/kg, ip administered daily for 9 days as Klucel suspension starting 24 hrs after tumor inoculation; assay type: organism-based; design: dose 3.13 mg/kg, route intraperitoneal; details: in vivo; outline: as §1

CNC(=O)OCc1c(COC(=O)NC)c(-c2ccc(Cl)cc2)n2c1CCC2
Activity (Mus musculus [1]): Non-toxic | Activity (P388 [2]): -0.9 g | T/C (P388 [3]): 150% | Activity (L1210 [4]): -2.8 g | T/C (P388 [5]): 104% | Activity (P388 [6]): -0.6 g | Activity (P388 [7]): 0.5 g | Activity (Mus musculus [8]): Non-toxic | Activity (L1210 [9]): -3.8 g | T/C (P388 [10]): 135% | Activity (Mus musculus [11]): Toxic | T/C (P388 [12]): 127% | Activity (L1210 [13]): -2.6 g | Activity (P388 [14]): -0.8 g | T/C (L1210 [15]): 107% | Activity (Mus musculus [16]): Non-toxic | Activity (Mus musculus [17]): Non-toxic | Activity (P388 [18]): -2.5 g | T/C (P388 [19]): 129% | Activity (P388 [20]): 0.2 g | Activity (P388 [21]): -0.2 g | T/C (L1210 [22]): 112% | Activity (Mus musculus [23]): Non-toxic | EC50 [24]: 2.3 µg/mL (≈ 5.87 µM) | Activity (Mus musculus [25]): Non-toxic

From ChEMBL document CHEMBL3244396, “Synthesis and antileukemic activity of 5-substituted 2,3-dihydro-6,7-bis(hydroxymethyl)-1H-pyrrolizine diesters” (J Med Chem, 1977)
